Measurements published in ChEMBL document CHEMBL3045276, “Synthesis and biological activity of some novel trifluoromethyl-substituted 1,2,4-triazole and bis(1,2,4-triazole) Mannich bases containing piperazine rings” (2010).

Tests used:
Type in all cases: functional
Sclerotinia sclerotiorum = experiment: Fungicidal activity against Sclerotinia sclerotiorum in cucumber plant two seed leaves stage assessed as control efficacy from disease indices at 500 ug/mL at 18 to 30 degC and above 80%RH relative to control; settings: read-out: GI
Procedure, shortened: (§1)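 Cucumber seeds germinated (soaked 2 h in water at 50 °C, kept moist 24 h at 28 °C) and grown in 1:1 vermiculite/peat; two-seed-leaf plants sprayed at 500 μg/mL, then inoculated 2 h later by spraying conidial (C. cassiicola, A. citrullina, P. cubensis), bacterial (P. syringae) or mycelial (S. sclerotiorum) suspension. Held 18-30 °C, >80% RH; four repeats; control efficacy = (CK−PT)/CK×100 from disease indices once untreated plants fully symptomatic.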

[1] = system: Brassica rapa subsp. oleifera; experiment: Herbicidal activity against Brassica rapa subsp. oleifera assessed as inhibition of root growth at 100 ug/mL at 28 degC
Procedure, shortened: (§2)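 Rape seeds soaked 4 h in distilled water, then 15 per 6 cm dish on filter paper wetted with 2 mL aqueous test solution (emulsified if needed); germinated 65 h at 28 ± 1 °C in darkness. Mean length of 10 roots per dish measured; percentage inhibition calculated against distilled-water check.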

[2] = system: Brassica rapa subsp. oleifera; experiment: Herbicidal activity against Brassica rapa subsp. oleifera assessed as inhibition of root growth at 10 ug/mL at 28 degC; procedure, shortened: as §2
Corynespora cassiicola = experiment: Fungicidal activity against Corynespora cassiicola in cucumber plant two seed leaves stage assessed as control efficacy from disease indices at 500 ug/mL at 18 to 30 degC and above 80%RH relative to control; settings: read-out: GI; procedure, shortened: as §1
Ascochyta = experiment: Fungicidal activity against Ascochyta […] in cucumber plant two seed leaves stage assessed as control efficacy from disease indices at 500 ug/mL at 18 to 30 degC and above 80%RH relative to control; settings: read-out: GI; procedure, shortened: as §1
Echinochloa crus-galli [3] = experiment: Herbicidal activity against Echinochloa crus-galli (barnyard grass) assessed as inhibition of seedling growth at 10 ug/mL at 28 degC
Procedure, shortened: (§3)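 Ten barnyardgrass seeds placed in cup over glass beads and filter paper holding 5 mL aqueous test solution (emulsified if needed); germinated 65 h at 28 ± 1 °C under light. Mean above-ground seedling height per cup measured; inhibition percentage derived.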

[4] = system: Pseudoperonospora cubensis; experiment: Fungicidal activity against Pseudoperonospora cubensis in cucumber plant two seed leaves stage assessed as control efficacy from disease indices at 500 ug/mL at 18 to 30 degC and above 80%RH relative to control; settings: read-out: GI; procedure, shortened: as §1
Echinochloa crus-galli [5] = experiment: Herbicidal activity against Echinochloa crus-galli (barnyard grass) assessed as inhibition of seedling growth at 100 ug/mL at 28 degC; procedure, shortened: as §3
[6] = system: Pseudomonas amygdali pv. lachrymans; experiment: Fungicidal activity against Pseudomonas syringae pv. lachrymans in cucumber plant two seed leaves stage assessed as control efficacy from disease indices at 500 ug/mL at 18 to 30 degC and above 80%RH relative to control; settings: read-out: GI; procedure, shortened: as §1

Which inhibition of growth at 500 µg/mL (Sclerotinia sclerotiorum) does the source give for `FC(F)(F)c1nn(CN2CCN(c3ncccn3)CC2)c(=S)n1/N=C/c1ccccc1` here?
The inhibition of growth at 500 µg/mL was 41.7%.

What about the inhibition at 100 µg/mL [1] of the same molecule?
Its inhibition at 100 µg/mL is 66.8%.

What about the inhibition at 10 µg/mL [2] of the same molecule?
Its inhibition at 10 µg/mL is 49.2%.

And the inhibition of growth at 500 µg/mL (Corynespora cassiicola)?
Its inhibition of growth at 500 µg/mL is 56.2%.

What about the inhibition of growth at 500 µg/mL (Ascochyta) of the same molecule?
Its inhibition of growth at 500 µg/mL is 37.1%.

And the inhibition at 10 µg/mL (Echinochloa crus-galli [3])?
Its inhibition at 10 µg/mL is 0%.

And the inhibition of growth at 500 µg/mL [4]?
Its inhibition of growth at 500 µg/mL is 66.3%.

What about the inhibition at 100 µg/mL (Echinochloa crus-galli [5]) of the same molecule?
The inhibition at 100 µg/mL was 0%.

And the inhibition of growth at 500 µg/mL [6]?
The inhibition of growth at 500 µg/mL was 55.8%.
